Source: PubChem (several laboratories)
Shown are actives, neighbours in structure and some others; about 2.1% of the full set was active somewhere.
aDG glyco up – activators of alpha-DG glycosylation, primary screen, uHTS, Pro5-aDG cells, AlphaScreen; 360,000 compounds, 0.22% hits; alpha-DG glycosylation AlphaScreen (IIH6); 0% Pro5, 100% B10-LARGE cell signal; activation, % at 10 µM;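 active = activation of at least 8% versus controls, or a plate z-score of at least 8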;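 also: Pro5 are CHO cells carrying HIG-tagged alpha-DG that lacks glycosylation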
UCH37 inh – inhibitors of human UCH37 deubiquitinase, primary screen, biochemical, Ub-AMC cleavage, fluorescence. purified proteasome/UCH37. inhibition, % (concentration not given with the values). 330,000 compounds, 0.33% hits. AID 588478, 2011;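 active = mean inhibition over replicate wells above about 20%, limit read from the data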
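Schedule: 30 min plus 25 min, room temperature / Material: human UCH37 within purified proteasomes / Technique: AMC fluorescence intensity at 355/460 nm / Buffer or medium: pH 7.4 Tris-HCl (50 mM) with ovalbumin, ATP-MgCl2, DTT / Controls: wells without proteasome as full block, compound-free enzyme plus substrate as uninhibited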
HKDC1 inhibitor – HKDC1 hexokinase inhibitors, primary screen, biochemical, fluorescence, uHTS; Q2TB90; recombinant HKDC1, G6PDH/diaphorase resazurin coupled fluorescence; inhibition, % at 20 µM; 340,000 compounds, 0.16% hits; AID 493160, 2011;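 active = inhibition above about 35% when tested at 20 µM, limit read from the data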
Target sequence (Q2TB90 whole entry, looked up): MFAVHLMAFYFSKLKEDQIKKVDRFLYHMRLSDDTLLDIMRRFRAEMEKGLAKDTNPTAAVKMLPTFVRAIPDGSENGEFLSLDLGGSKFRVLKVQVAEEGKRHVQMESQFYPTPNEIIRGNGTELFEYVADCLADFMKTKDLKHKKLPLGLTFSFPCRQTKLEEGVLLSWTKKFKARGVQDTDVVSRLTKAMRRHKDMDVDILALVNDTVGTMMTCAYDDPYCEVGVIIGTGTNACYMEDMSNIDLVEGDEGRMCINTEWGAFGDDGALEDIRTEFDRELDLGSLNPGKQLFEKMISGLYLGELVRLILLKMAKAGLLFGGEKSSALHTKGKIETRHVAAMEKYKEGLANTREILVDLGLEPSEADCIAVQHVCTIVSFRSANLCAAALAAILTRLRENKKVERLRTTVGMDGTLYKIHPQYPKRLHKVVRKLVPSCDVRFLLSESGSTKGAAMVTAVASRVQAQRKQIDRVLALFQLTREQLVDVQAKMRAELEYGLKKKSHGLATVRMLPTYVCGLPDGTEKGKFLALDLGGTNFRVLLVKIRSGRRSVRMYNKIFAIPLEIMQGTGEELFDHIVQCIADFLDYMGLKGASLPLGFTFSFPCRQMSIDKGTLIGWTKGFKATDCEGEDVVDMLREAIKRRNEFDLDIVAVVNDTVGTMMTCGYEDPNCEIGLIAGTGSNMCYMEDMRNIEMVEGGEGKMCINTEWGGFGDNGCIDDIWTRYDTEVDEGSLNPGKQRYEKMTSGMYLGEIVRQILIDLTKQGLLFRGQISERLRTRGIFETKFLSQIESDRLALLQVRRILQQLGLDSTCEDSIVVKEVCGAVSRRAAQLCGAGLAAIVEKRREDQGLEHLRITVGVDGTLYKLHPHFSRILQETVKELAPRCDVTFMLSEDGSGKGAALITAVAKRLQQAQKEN
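Test system: Recombinant HKDC1 (HK5) hexokinase enzyme, produced in-house | Input: HKDC1 at 5 µg/mL | Buffer or medium: Tris pH 8.0 buffer with MgCl2, Tween-20, BSA, BME | Schedule: 90 min reaction incubation at room temperature, dark | Technique: Resazurin-to-resorufin fluorescence via G6PDH and diaphorase coupling, 525/613 nm | Controls: DMSO wells with and without enzyme mix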
PfG6PD inh – PfG6PD enzyme inhibitors, primary screen, biochemical, fluorescence intensity, uHTS; glucose-6-phosphate dehydrogenase-6-phosphogluconolactonase (Plasmodium falciparum 3D7); PfGluPho enzyme, NADPH resazurin-diaphorase fluorescence; inhibition, % at 20 µM; 350,000 compounds, 0.78% hits; AID 504690, 2011;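 active = inhibition reaching at least a set limit at 20 µM in the primary screen, cut at about 59% in these data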
Cardio protect – cardioprotection against H2O2-induced cell death, primary screen, uHTS, H9c2 cells, ATPLite luminescence; H9c2 cardiomyocytes, H2O2 injury protection, 2 h; protection from H2O2 cell death, % at 20 µM; 360,000 compounds, 0.63% hits; AID 588492, 2011;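 active = compounds giving at least 50% protection of heart cells from peroxide-induced death in the single-dose screen, raw or plate-pattern-corrected value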
Beta2AR agonist – beta2AR agonists driving receptor internalization, primary screen, cell-based, FAP fluorogen, flow cytometry; Am2.2-beta2AR cells; response, % (no concentration beside the values); 340,000 compounds, 0.43% hits; AID 504454, 2011;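 active = response above a set limit, near 3 SD of response in nonfluorescent compounds, cut at about 42% in these data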
PfGluPho conf – PfG6PD inhibitors, hit retest, confirmation, biochemical, fluorescence intensity, single concentration | AID 504753, 2011 | 2,400 compounds, 34% hits | recombinant PfGluPho, NADPH-diaphorase-resazurin fluorescence | inhibition, % at 20 µM | shares compounds with PfG6PD inh;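 active = inhibition of at least 50% at 20 µM in any single replicate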
Diaph ctr 10uM – diaphorase inhibitors and chemical oxidizers, confirmation, counter-screen for P. falciparum G6PD inhibitor project, biochemical, fluorescence intensity, 10 µM NADPH | inhibition, % at 20 µM | 820 compounds, 39% hits | AID 504862, 2011 | shares compounds with PfG6PD inh | diaphorase-coupled resazurin reduction, NADPH 10 uM;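 active = average inhibition reaching 50% or more with the compound at 20 µM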;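 also: resorufin red fluorescence formed as diaphorase reduces resazurin using NADPH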
Diaphorase 30uM – diaphorase inhibitors and chemical oxidizers, confirmation, counter-screen for P. falciparum G6PD inhibitor project, biochemical, fluorescence intensity, 30 µM NADPH. 820 compounds, 29% hits. shares compounds with PfG6PD inh. AID 504863, 2011. Diaphorase/resazurin coupled assay, resorufin fluorescence. inhibition, % at 20 µM;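 active = inhibition averaging 50% or more, tested at 20 µM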
Numbers stand for hits; . = inactive; / = no result shown.

SMILES | aDG glyco up | UCH37 inh | HKDC1 inhibitor | PfG6PD inh | Cardio protect | Beta2AR agonist | PfGluPho conf | others
COc1ccc(C2Nc3cccc4cccc(c34)N2)cc1 | . | . | . | 69.4 | . | . | .
CC1=CC(C)(C)Nc2ccc(OC(=O)CN3C(=O)CCC3=O)cc21 | . | . | . | 62.1 | . | . | 51.6 | Diaph ctr 10uM=.;Diaphorase 30uM=.
Cc1ccc(/C=N/NC(=O)CSCc2ccc(Cl)cc2)cc1 | . | / | . | 59 | . | . | .
NC(=S)N/N=C/c1ccc(-c2ccccc2)o1 | . | / | . | . | . | . | /
NS(=O)(=O)c1ccc(CNC(=O)/C=C/c2cccc(Cl)c2)cc1 | . | . | . | . | . | . | /
Cc1ccccc1NC(C)C(=O)NN=Cc1ccccc1OCc1cccc(Br)c1 (stereo not drawn) | / | . | / | / | / | / | /
C[C@@H]1CCCCO[C@H](CN(C)C(=O)Nc2cccc3ccccc23)[C@@H](C)CN([C@H](C)CO)C(=O)c2cc(N(C)C)ccc2O1 | . | / | / | 62.9 | . | / | .
CC(C)n1c(SCC(=O)Nc2ccccc2N2CCOCC2)nc2c1c(=O)n(C)c(=O)n2C | . | . | . | . | . | . | /
COc1ccc(NC(=O)c2ccc(OC(F)F)cc2)cc1Cl | . | . | . | 84.5 | . | . | .
CN1c2ccccc2N(C)C1(C)c1ccccc1 | . | . | . | 64 | . | . | .
CC(=NNc1ccc(C(F)(F)F)cn1)c1ccc(S(=O)(=O)NCc2ccco2)cc1 | / | . | / | / | / | / | /
Cc1ccc(CSc2nnc(SCC(=O)NN=Cc3ccc(C(=O)O)cc3)s2)cc1 | / | . | / | / | / | / | /
CCn1c(C)nc2cc(C(=O)OC(C(F)(F)C(F)F)C(F)(F)C(F)F)ccc21 | . | . | . | 61.3 | . | . | .
Nc1ccc(C(=O)OCc2nc3cc4ccccc4cc3[nH]2)cc1 | . | / | . | 63.3 | . | . | .
N#C/C(=C/c1ccc(N2CCCCCC2)o1)c1cccc(F)c1 | . | . | . | 64.9 | . | . | .
c1ccc(-c2nnc(-c3ccco3)o2)cc1 | . | . | . | . | . | . | /
c1ccc(C2Nc3cccc4cccc(c34)N2)cc1 | . | / | . | . | . | . | /
O=C1N[C@H](Cc2ccccc2)COC(=O)[C@H](Cc2ccc(F)cc2)C/C=C\C[C@@H]1CC(=O)N(CCO)Cc1ccccc1 | . | . | . | . | . | . | /
CN(c1ccc(C(=O)Nc2cccc(O)c2)cc1)S(=O)(=O)c1ccccc1 | . | . | . | 59 | . | . | .
O=C(NCCCNC(=O)c1ccccc1)c1ccccc1 | . | . | . | . | . | . | /
O=C(O)c1ccccc1C(=O)Nc1n[nH]c(=S)s1 | . | . | . | 72.0 | . | . | .
COc1ccc(C(=O)Nc2ccccc2C(=O)NN=Cc2ccncc2)cc1OC | / | . | / | / | / | / | /
N#CC1=C2SCN(Cc3ccccc3)CN2C(=O)CC1c1ccccc1F (stereo not drawn) | . | . | . | 61 | . | . | .
CC(C)(C)c1ccc(C(=O)NCCN2CCOCC2)cc1 | . | . | . | . | . | . | /
CC1CCN(C(=O)/C(=C/c2ccccc2Cl)c2ccccc2)CC1 | . | . | . | . | . | . | /
SMILES | aDG glyco up | UCH37 inh | HKDC1 inhibitor | PfG6PD inh | Cardio protect | Beta2AR agonist | PfGluPho conf | others
CN(C)c1ccc(C(=S)NCc2ccco2)cc1 | . | . | . | 63.1 | . | . | .
Cc1ccccc1OCc1nc2ccc(S(=O)(=O)N3CCOCC3)cc2[nH]1 | . | . | . | 64 | . | . | .
CN(CC(=O)Nc1ccccc1Cl)C(=O)COC(=O)/C=C/c1cccc(C(F)(F)F)c1 | . | . | . | 79.3 | . | . | .
COc1cccc(C(=O)C[n+]2ccccc2C=NO)c1 | / | . | / | / | / | / | /
O=[N+]([O-])c1ccc(Cl)c(S(=O)(=O)Nc2cccc(S(=O)(=O)NC3=NCCC3)c2)c1 | . | . | . | 66.7 | . | . | .
O=C(Nc1ccccc1)c1nc[nH]c1C(=O)NCCCNC(=O)c1[nH]cnc1C(=O)Nc1ccccc1 | . | . | . | . | . | . | /
COc1cc(NC(=S)NC2CC(C)(C)NC(C)(C)C2)cc(OC)c1 | . | . | . | . | . | . | /
Cc1cc(C(F)(F)F)n(-c2nc(C(=O)NN=Cc3ccc(F)cc3)cs2)n1 | / | . | / | / | / | / | /
O=C1c2ccccc2-c2onc3ccc(NCc4ccco4)c1c23 | . | . | . | 74 | . | . | .
COC(=O)NC(=S)Nc1ccc(Oc2ccc(Cl)cc2)c(Cl)c1 | . | . | . | . | . | . | /
CN(Cc1nc(-c2cccnc2)no1)S(=O)(=O)c1ccccc1 | . | . | . | . | . | . | /
Nc1cccc(-c2nc3ccc(C(=O)c4ccccc4)cc3[nH]2)c1 | . | . | . | 62 | . | . | .
Fc1ccc(C=NN2CCN(Cc3ccccc3)CC2)cc1 | / | . | / | / | / | / | /
COc1ccc(-n2cc(C(=O)O)c3ccccc3c2=O)cc1 | . | . | . | . | . | . | /
Cc1ccc(O)c(NC2=C(Cl)C(=O)N(Cc3ccccc3)C2=O)c1 | . | . | . | 85 | . | . | .
Cc1nc2ccccc2c2oc(C(=O)Nc3ccc(C(C)C)cc3)cc12 | . | . | . | . | . | . | /
CC(C)(C)NC(=S)NN=Cc1cc(Br)c(O)c(Br)c1 | / | . | / | / | / | / | /
Cc1ccc(C(=O)Nc2nc(-c3ccccn3)cs2)o1 | . | . | . | . | . | . | /
O=C(NN=Cc1ccccc1O)C1CCCC1 | / | . | / | / | / | / | /
COc1ccc(C(=O)NN=C(C)c2cccc(NC(=O)c3ccncc3)c2)cc1OC | / | . | / | / | / | / | /
CCOC(=O)c1c2ccc(OCC(=O)NN)cc2n2ccccc12 | . | . | . | . | . | . | 58.6 | Diaph ctr 10uM=60.7;Diaphorase 30uM=.
COc1ccc(NC2=Nc3cccc4cccc2c34)cc1 | . | . | . | 75 | . | . | .
CC(C)N(C)C1=CC(=O)C(N(C)C(C)C)=CC1=O | . | . | . | 67 | . | . | .
COc1cc(OC)cc(C(=O)NNC(=O)c2ccc3ccccc3n2)c1 | . | . | . | . | . | . | /
